Laboratory results published in paper PMC11827156 (Malaria Journal, 2025).
Read-outs that look alike come from different tables or passages of the source.

Columns and labels:
[1] = molecular target: P. falciparum PfSR25− (serpentine receptor 25 knockout strain); test: Comparative IC50 screening, 3D7 versus serpentine receptor 25 knockout strain; type: cell-based, Plasmodium falciparum; conditions: 72 h, 0.0019–2 µM, Student's t test
Outline: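 Asynchronous 3D7 and PfSR25− cultures (37 °C, 90% N2/5% O2/5% CO2) at 0.3% parasitaemia and 2% haematocrit were exposed for 72 h to eleven final concentrations. Controls were 0.13% DMSO and chloroquine 0.2441–250 nM. Cells were stained with SYBR Green-I (1:10,000) plus MitoTracker Deep Red (50 nM) for 20 min at 37 °C and read by flow cytometry. Survival was taken relative to DMSO, in triplicate over three experiments. IC50 ± SEM came from dose–response curves.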

[2] = Cytotoxicity of the compounds in HEK293 cells; type: cell-based, human; conditions: human, HEK293 cells
Outline: (§1)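 HEK293 cells (passages 7–12, grown in DMEM with 10% FBS and penicillin/streptomycin at 37 °C, 5% CO₂) were trypsinized and seeded at 10^4 cells/well. They were exposed to test compound or DMSO vehicle for 72 h. MTT (5 mg/mL reagent) was then added for 3 h, and the formazan was dissolved in DMSO. Absorbance was read at 570 nm and dose–response curves were fitted. Each condition was run in triplicate in 3 independent experiments.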

HEK293 cells = test: Cytotoxicity of the compounds in HEK293 cells; type: cell-based, human; conditions: MTT, 72 h, 0.0019–2 µM
Outline: as §1

[3] = system: P. falciparum gametocytes; conditions: read-out: IC50 against P. falciparum gametocytes; cited from earlier work
P. falciparum 3D7 [4] = type: cell-based, Plasmodium falciparum; conditions: Plasmodium falciparum
P. falciparum 3D7 [5] = conditions: cited from earlier work

Compound | difference of IC50 between 3D7 and PfSR25− [1] | CC50 at 72 h [2] | cytotoxic activity in HEK293 cells (HEK293 cells) | IC50 [3] | IC50 (P. falciparum 3D7 [4]; 3D7, 72 h, read-out: IC50 (nM) 3D7, Table 1, asynchronous culture, 72 h, 0.0019–2 µM, ± standard error of the mean) | IC50 (P. falciparum 3D7 [4]; 3D7, read-out: IC50 nM 3D7, Table 2) | action on melatonin in the cell cycle of P. falciparum 3D7 (P. falciparum 3D7 [5])
CN(CCCNCc1cccc2ccccc12)CCCNCc1cccc2ccccc12.Cl [TCMDC-137905, Cl.CN(CCCNCc1cccc2ccccc12)CCCNCc1cccc2ccccc12] | none of the compounds tested were significantly different between the two strains | 5.55 µM | exhibited cytotoxic activity in HEK293 cells | 230 nM | 91.1 ± 18.4 nM | 91.1 nM | –
Melatotosil | – | – | – | – | – | – | blocks the action of melatonin in the cell cycle of P. falciparum 3D7
